The text below walks through data of ChEMBL document CHEMBL1150797 (Antimicrob Agents Chemother, 2007).

SMILES strings stand for the structures.

The nature of data set [1]: Tmax in tuberculosis patient at 750 mg, po coadministered with 450 mg, po rifampin. Type of data set: ADME, organism-based. Conditions: human, in vivo. Put shortly:
(§1)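 Plasma was sampled predose and at 1–12 h (nine points). Assay: spiked with internal standard, chloroform extraction, derivatization, HPLC-UV at 215 nm, LLOQ 0.05 mg/liter. Noncompartmental analysis: Cmax and Tmax observed, t1/2 = 0.693/β, AUC0-24 by linear-log trapezoid.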

Data set [2] is described as follows: Half life in tuberculosis patient at 750 mg, po coadministered with 450 mg, po rifampin. Conditions: human, in vivo. Format: ADME, organism-based. The method in brief:
as §1

The nature of data set [3]: AUC (0 to 24 hrs) in tuberculosis patient at 750 mg, po coadministered with 450 mg, po rifampin. Type of data set: ADME, organism-based. To be noted: human, plasma. Also on record: dose 750 mg, time < 24 hr, route oral. Put shortly:
as §1

In data set [4] the test system is Homo sapiens. The data set is described as follows: Cmax in tuberculosis patient at 750 mg, po coadministered with 600 mg, po rifampin. Conditions: in vivo. Also on record: dose 750 mg, route oral. Format: ADME, organism-based. The method in brief:
as §1

Data set [5] can be described thus: Half life in tuberculosis patient at 750 mg, po coadministered with 600 mg, po rifampin. Format: ADME, organism-based. Conditions: human, in vivo. The method in brief: as §1
Data set [6] relates to Homo sapiens. Nature of the data set: Cmax in tuberculosis patient at 750 mg, po coadministered with 450 mg, po rifampin. Type of data set: ADME, organism-based. Set-up: dose 750 mg, route oral. To be noted: in vivo. The method in brief: as §1
Data set [7] in a line: AUC (0 to 24 hrs) in tuberculosis patient at 750 mg, po coadministered with 600 mg, po rifampin. Format: ADME, organism-based. Also on record: time < 24 hr, dose 750 mg, route oral. To be noted: human, plasma. Put shortly: as §1
Data set [8] is described as follows: Tmax in tuberculosis patient at 750 mg, po coadministered with 600 mg, po rifampin. Format: ADME, organism-based. Conditions: human, in vivo. Put shortly: as §1
The nature of data set [9]: Half life in tuberculosis patient at 1500 mg, po coadministered with 600 mg, po rifampin. Type of data set: ADME, organism-based. To be noted: human, in vivo. Put shortly:
(§2)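 Venous plasma was drawn predose and at 1, 1.5, 2, 2.5, 3, 4, 6 and 12 h. Assay: solid-phase extraction, HPLC-UV at 266 nm, LLOQ 0.1 mg/liter. Cmax and Tmax were observed values; noncompartmental analysis gave t1/2 as 0.693/β and AUC0-24 by linear-log trapezoid with C24 extrapolated.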

Data set [10] is described as follows: Tmax in tuberculosis patient at 1500 mg, po coadministered with 600 mg, po rifampin. Format: ADME, organism-based. To be noted: human, in vivo. Put shortly: as §2
A short description of data set [11]: Tmax in tuberculosis patient at 1500 mg, po coadministered with 450 mg, po rifampin. Format: ADME, organism-based. Conditions: human, in vivo. The method in brief: as §2
The nature of data set [12]: Cmax in tuberculosis patient at 1500 mg, po coadministered with 600 mg, po rifampin. Format: ADME, organism-based. Set-up: dose 1500 mg, route oral. Conditions: human, in vivo. The method in brief: as §2
The nature of data set [13]: Half life in tuberculosis patient at 1500 mg, po coadministered with 450 mg, po rifampin. Type of data set: ADME, organism-based. Conditions: human, in vivo. The method in brief:
as §2

Data set [14] is described as follows: AUC (0 to 24 hrs) in tuberculosis patient at 1500 mg, po coadministered with 600 mg, po rifampin. Format: ADME, organism-based. Set-up: dose 1500 mg, time < 24 hr, route oral. To be noted: human, plasma. Put shortly: as §2
Data set [15] is described as follows: AUC (0 to 24 hrs) in tuberculosis patient at 1500 mg, po coadministered with 450 mg, po rifampin. Format: ADME, organism-based. Set-up: time < 24 hr, dose 1500 mg, route oral. Conditions: human, plasma. Put shortly: as §2
A short description of data set [16]: Cmax in tuberculosis patient at 1500 mg, po coadministered with 450 mg, po rifampin. Type of data set: ADME, organism-based. Also on record: dose 1500 mg, route oral. To be noted: human, in vivo. The method in brief:
as §2

A short description of data set [17]: Apparent volume of distribution in tuberculosis patient at 450 mg, po. Type of data set: ADME, organism-based. To be noted: human, in vivo, read-out: Vc/F.
Data set [18] in a line: Apparent clearance in tuberculosis patient at 600 mg, po. Type of data set: ADME, organism-based. Conditions: human, in vivo.
A short description of data set [19]: clinical. To be noted: human, plasma, po, 600 mg.
Data set [20] is described as follows: clinical. To be noted: human, plasma, po, 450 mg.
The nature of data set [21]: Tmax in tuberculosis patient at 450 mg, po. Type of data set: ADME, organism-based. To be noted: human, in vivo.
For data set [22], the system named is Homo sapiens. Nature of the data set: Tmax in tuberculosis patient assessed as desacetylrifampin level at 450 mg, po. Format: ADME, organism-based. To be noted: in vivo.
Data set [23] is described as follows: Apparent clearance in tuberculosis patient at 450 mg, po. Format: ADME, organism-based. Conditions: human, in vivo.
The nature of data set [24]: Apparent volume of distribution in tuberculosis patient at 600 mg, po. Conditions: human, in vivo, read-out: Vc/F. Type of data set: ADME, organism-based.
Data set [25] concerns Homo sapiens. The data set is described as follows: Tmax in tuberculosis patient at 600 mg, po. Type of data set: ADME, organism-based. To be noted: in vivo.
In data set [26] the test system is Homo sapiens. Nature of the data set: Tmax in tuberculosis patient assessed as desacetylrifampin level at 600 mg, po. Type of data set: ADME, organism-based. Conditions: in vivo.
Data set [27] is described as follows: Cmax in human tuberculosis patient at 600 mg, po. Conditions: in vivo.

As to `CC[C@@H](CO)NCCN[C@@H](CC)CO` [ETHAMBUTOL], the time to peak (Tmax) in [1] and in data set [8] was 2.5 h each time. Further, the half-life is 4.2 h in data set [2] and 4.6 h in data set [5]. The AUC(0-t) at 24 h in data set [3] was 14400 ng·h/mL; in data set [7], 14700 ng·h/mL. In addition, the Cmax is 2.3 h in data set [4] and 2.4 h in data set [6].

Take `NC(=O)c1cnccn1` [PYRAZINAMIDE]: the half-life in data set [9] was 6.9 h; in data set [13] it was 6.6 h. Besides, the Tmax in data set [10] was found to be 2.5 h; in data set [11] it was 2.75 h. Besides, the Cmax was 46000 ng/mL in [12] and 43800 ng/mL in data set [16]. Besides, the results for the AUC(0-t) at 24 h in data set [14] and in data set [15] were 514000 ng·h/mL and 473000 ng·h/mL, respectively.

In the case of `CO[C@H]1/C=C/O[C@@]2(C)Oc3c(C)c(O)c4c(O)c(c(/C=N/N5CCN(C)CC5)c(O)c4c3C2=O)NC(=O)/C(C)=C\C=C\[C@H](C)[C@H](O)[C@@H](C)[C@@H](O)[C@@H](C)[C@H](OC(C)=O)[C@@H]1C` [RIFAMPIN], the Vd/F in data set [17] stood at 25.3 L; in data set [24] it was 23.3 L. In addition, the CL/F in data set [18] was 125 mL/min; in data set [23], 153 mL/min. The exposure AUC(0-t) at 24 h came out at 79700 ng·h/mL in data set [19] and 48500 ng·h/mL in data set [20]. In addition, the Tmax in data set [21] was determined as 2 h; in data set [22], 4 h; in data set [25], 1 h; in data set [26] it was 4 h. The Cmax in [27] is 15600 ng/mL.
